Source: ChEMBL document CHEMBL1275293, “Aqua mediated synthesis of 2-amino-6-benzothiazol-2-ylsulfanyl-chromenes and its in vitro study, explanation of the structure-activity relationships (SARs) as antibacterial agent” (2010)
In brackets after ≈: the same amount, converted by molar mass.

Legend:
Type in all cases: functional
Staphylococcus aureus = assay: Antimicrobial activity against Staphylococcus aureus by broth microdilution method
In short: (§1)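 Broth microdilution MIC following the NCCLS standard protocol, run in 96-well plates with 0.2 ml Mueller Hinton broth per well. Compounds were serially doubled from 0.5 to […] μg/ml, with ampicillin as reference. Inoculum was set to McFarland 0.5 turbidity, then diluted to about 5 × 10^5 cfu/ml per well. Plates included broth+inoculum and broth-only controls and were incubated overnight at 37 °C.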

[1] = system: Staphylococcus epidermidis; assay: Antimicrobial activity against Staphylococcus epidermidis by broth microdilution method; in short: as §1
Pseudomonas aeruginosa = assay: Antimicrobial activity against Pseudomonas aeruginosa by broth microdilution method; in short: as §1
Escherichia coli = assay: Antimicrobial activity against Escherichia coli by broth microdilution method; in short: as §1

SMILES	MIC (Staphylococcus aureus) [µg/mL]	MIC [1] [µg/mL]	MIC (Pseudomonas aeruginosa) [µg/mL]	MIC (Escherichia coli) [µg/mL]
N#CC1=C(N)Oc2ccc(Sc3nc4ccccc4s3)cc2C1c1ccccc1 (stereo not given)	4 (≈ 9.67 µM)	8 (≈ 19.3 µM)	32 (≈ 77.4 µM)	16 (≈ 38.7 µM)
N#CC1=C(N)Oc2ccc(Sc3nc4ccccc4s3)cc2C1c1cccs1 (stereo not given)	2 (≈ 4.77 µM)	64 (≈ 153 µM)	32 (≈ 76.3 µM)	2 (≈ 4.77 µM)
N#CC1=C(N)Oc2ccc(Sc3nc4ccccc4s3)cc2C1c1ccc(Cl)cc1 (stereo not given)	4 (≈ 8.93 µM)	32 (≈ 71.4 µM)	16 (≈ 35.7 µM)	32 (≈ 71.4 µM)
COc1ccc(C2C(C#N)=C(N)Oc3ccc(Sc4nc5ccccc5s4)cc32)cc1 (stereo not given)	8 (≈ 18 µM)	16 (≈ 36.1 µM)	2 (≈ 4.51 µM)	32 (≈ 72.1 µM)
N#CC1=C(N)Oc2ccc(Sc3nc4ccccc4s3)cc2C1c1ccc2ccccc2c1 (stereo not given)	16 (≈ 34.5 µM)	32 (≈ 69 µM)	8 (≈ 17.3 µM)	16 (≈ 34.5 µM)
N#CC1=C(N)Oc2ccc(Sc3nc4ccccc4s3)cc2C1c1ccc2c(c1)OCO2 (stereo not given)	8 (≈ 17.5 µM)	4 (≈ 8.74 µM)	8 (≈ 17.5 µM)	1 (≈ 2.19 µM)
N#CC1=C(N)Oc2ccc(Sc3nc4ccccc4s3)cc2C1c1c[nH]c2ccccc12 (stereo not given)	2 (≈ 4.42 µM)	32 (≈ 70.7 µM)	16 (≈ 35.4 µM)	0.5 (≈ 1.1 µM)
N#CC1=C(N)Oc2ccc(Sc3nc4ccccc4s3)cc2C1c1cc2ccccc2nc1Cl (stereo not given)	16 (≈ 32.1 µM)	64 (≈ 128 µM)	16 (≈ 32.1 µM)	16 (≈ 32.1 µM)
CCOC(=O)C1=C(N)Oc2ccc(Sc3nc4ccccc4[nH]3)cc2C1c1cccs1 (stereo not given)	125 (≈ 278 µM)	125 (≈ 278 µM)	125 (≈ 278 µM)	125 (≈ 278 µM)
CCOC(=O)C1=C(N)Oc2ccc(Sc3nc4cc(OC)ccc4[nH]3)cc2C1c1cccs1 (stereo not given)	125 (≈ 261 µM)	125 (≈ 261 µM)	125 (≈ 261 µM)	125 (≈ 261 µM)
COc1ccc2[nH]c(Sc3ccc4c(c3)C(c3cccs3)C(C#N)=C(N)O4)nc2c1 (stereo not given)	250 (≈ 578 µM)	250 (≈ 578 µM)	125 (≈ 289 µM)	125 (≈ 289 µM)
CCOC(=O)C1=C(N)Oc2ccc(Sc3nc4cc(OC)ccc4[nH]3)cc2C1c1ccc2c(c1)OCO2 (stereo not given)	125 (≈ 242 µM)	125 (≈ 242 µM)	125 (≈ 242 µM)	125 (≈ 242 µM)
CCOC(=O)C1=C(N)Oc2ccc(Sc3nc4cc(OC)ccc4[nH]3)cc2C1c1ccc([N+](=O)[O-])cc1 (stereo not given)	64 (≈ 123 µM)	64 (≈ 123 µM)	32 (≈ 61.7 µM)	64 (≈ 123 µM)
CCOC(=O)C1=C(N)Oc2ccc(Sc3nc4ccccc4[nH]3)cc2C1c1ccc(Cl)cc1 (stereo not given)	32 (≈ 66.9 µM)	64 (≈ 134 µM)	8 (≈ 16.7 µM)	64 (≈ 134 µM)
N#CC1=C(N)Oc2ccc(Sc3nc4ccccc4[nH]3)cc2C1c1ccc(Cl)cc1 (stereo not given)	16 (≈ 37.1 µM)	16 (≈ 37.1 µM)	16 (≈ 37.1 µM)	16 (≈ 37.1 µM)
CCOC(=O)C1=C(N)Oc2ccc(Sc3nc4ccccc4[nH]3)cc2C1c1ccc([N+](=O)[O-])cc1 (stereo not given)	16 (≈ 32.8 µM)	32 (≈ 65.5 µM)	8 (≈ 16.4 µM)	16 (≈ 32.8 µM)
CCOC(=O)C1=C(N)Oc2ccc(Sc3nc4ccccc4[nH]3)cc2C1c1cccc([N+](=O)[O-])c1 (stereo not given)	64 (≈ 131 µM)	64 (≈ 131 µM)	32 (≈ 65.5 µM)	32 (≈ 65.5 µM)
CCOC(=O)C1=C(N)Oc2ccc(Sc3nc4cc(OC)ccc4[nH]3)cc2C1c1cccc([N+](=O)[O-])c1 (stereo not given)	125 (≈ 241 µM)	125 (≈ 241 µM)	125 (≈ 241 µM)	125 (≈ 241 µM)
CCOC(=O)C1=C(N)Oc2ccc(Sc3nc4cc(OC)ccc4[nH]3)cc2C1c1ccc(Cl)cc1 (stereo not given)	32 (≈ 63 µM)	64 (≈ 126 µM)	64 (≈ 126 µM)	64 (≈ 126 µM)
COc1ccc2[nH]c(Sc3ccc4c(c3)C(c3ccc([N+](=O)[O-])cc3)C(C#N)=C(N)O4)nc2c1 (stereo not given)	16 (≈ 33.9 µM)	16 (≈ 33.9 µM)	8 (≈ 17 µM)	16 (≈ 33.9 µM)
